OX1R antag-1: antagonists of human orexin 1 receptor (OX1R); O43613; OX1R-expressing cells, FRET antagonist read-out; inhibition, % at 6.6 µM; 330,000 tested, 1.8% active; AID 485270; in the data active = inhibition mostly above about 38%, no sharp cut-off; inactive = mostly below about 40%;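 note: 0% = agonist challenge alone and 100% = reference antagonist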
Target sequence (O43613 whole entry, looked up): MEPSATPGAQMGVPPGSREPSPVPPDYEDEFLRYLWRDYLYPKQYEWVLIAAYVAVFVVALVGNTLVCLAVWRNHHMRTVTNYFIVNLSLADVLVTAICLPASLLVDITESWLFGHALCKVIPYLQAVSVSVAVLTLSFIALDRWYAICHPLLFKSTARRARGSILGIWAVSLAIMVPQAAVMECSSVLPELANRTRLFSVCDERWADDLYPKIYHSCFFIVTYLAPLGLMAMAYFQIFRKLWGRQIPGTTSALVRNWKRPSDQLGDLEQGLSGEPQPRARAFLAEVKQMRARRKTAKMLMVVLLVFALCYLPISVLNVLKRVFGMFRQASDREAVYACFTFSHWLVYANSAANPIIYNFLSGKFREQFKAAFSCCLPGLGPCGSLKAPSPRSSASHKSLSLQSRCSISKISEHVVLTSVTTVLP
GPR7 antagonist: human neuropeptides B/W receptor 1 antagonism. 290,000 tested, 1.1% active. P48145. AID 1861. inhibition, % at 4.4 µM. GPR7-expressing cells, fluorescence antagonist assay; in the data active = inhibition above about 16%, passing the limit was not always enough;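 note: cells stimulated with the agonist NPW; 0% = agonist with vehicle and 100% = vehicle without agonist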
MPTP inh: permeability transition pore inhibition; inhibition, % at 10 µM; 360,000 tested, 1.4% active; AID 602449; isolated mouse mitochondria, Ca2+ swelling absorbance, 30 min;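 active = inhibition of 50% or more, scaled per plate between neutral and stimulator controls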;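 note: 0% = DMSO wells given calcium and 100% = 1 mM EGTA wells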
CHO parental Ca: signal in parental CHO cells, OX1R antagonist counter-screen; inhibition, % at 5.6 µM; AID 463079; 330,000 tested, 0.63% active; parental CHO-K1, ATP-induced calcium, Fluo-8 fluorescence;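 active = inhibition above that plate's mean sample inhibition plus 3 SD, cut at about 26% in these data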;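 note: 0% = ATP-challenged DMSO wells and 100% = DMSO wells without ATP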
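Test system: untransfected parental CHO cell line. Compound: one dose, 5.6 µM nominal. Detection: intracellular calcium via Fluo-8 no-wash fluorescent dye. Measure: % inhibition. Benchmarks: ATP-challenged DMSO wells low, unchallenged DMSO wells high.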
OX1R antag-2: antagonists of human orexin 1 receptor; O43613; CHO/OX1R cells, Fluo-8 calcium fluorescence, orexin A; inhibition, % at 5 µM; 330,000 tested, 0.43% active; AID 434989;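 active = inhibition above its plate's threshold, mean inhibition of all tested compounds on the plate plus 3 SD, cut at about 37% in these data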;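 note: 0% = orexin A challenge wells and 100% = SB-334867-A antagonist wells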
GPR7 antag conf: human GPR7 antagonism, confirmation assay; shares compounds with GPR7 antagonist; GPR7-expressing cells, calcium fluorescence antagonist mode; inhibition, % at 4.4 µM; 2,400 tested, 52% active; AID 1952; in the data active = inhibition above about 24%;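 note: stimulated with the GPR7 agonist NPW; 0% = agonist plus vehicle and 100% = vehicle alone without agonist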
MCHR1 antagonist: MCHR1 (human) antagonism in GPR7 counter-screen. shares compounds with GPR7 antagonist. MCHR1-expressing cells, fluorescence antagonist assay. inhibition, % at 4.4 µM. 2,400 tested, 62% active; in the data active = inhibition above about 22%;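 note: 0% = vehicle with agonist and 100% = vehicle without agonist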
Active calls of the source: *; x = no result given. Rows were chosen to be rich in hits. Some 3.8% of all compounds tested hit in one or more screens of this group.

SMILES	OX1R antag-1	GPR7 antagonist	MPTP inh	CHO parental Ca	OX1R antag-2	GPR7 antag conf	MCHR1 antagonist
O=C(C(Cc1ccccc1)n1cccc1)N1CCN(Cc2ccccc2)CC1 (configuration not stated)	17	25*	1	-15	-46	21	12
COc1ccccc1NC(=O)COC(=O)/C=C/c1ccc2c(c1)OCO2	20	33*	-1	-1	-17	21	16
COc1ccc(NS(=O)(=O)c2cc(C(=O)N3CCN(C/C=C/c4ccccc4)CC3)ccc2C)cc1	14	x	-1	-8	1	x	x
COc1ccccc1Cn1c(CCCO)nc2ccccc21	11	10	4	-14	-14	-1	-1
COc1ccc(/C=C2\CCc3ccccc3C2=O)cc1O	4	25*	1	-12	-7	30*	34*
O=C(CCC1CCCCC1)NCCN1C2=NC[C@@H](Cc3ccccc3)N2C[C@H]1Cc1ccc(O)cc1	8	46*	0	-26	-30	55*	30*
CN(C)CCCN(C(=O)c1ccc(S(=O)(=O)N(C)C2CCCCC2)cc1)c1nc2ccc(Br)cc2s1	13	22*	2	4	-5	50*	55*
COC(=O)c1sc2nc(C)cc(C)c2c1N	16	-2	0	-10	-9	x	x
Cc1cc(C(=O)OCC(=O)Nc2c(Cl)cccc2C(F)(F)F)c(C)o1	14	x	1	0	-5	x	x
O=C(COc1ccccc1)NNC(=S)NC(=O)c1ccc(Cl)cc1Cl	-2	-3	x	-12	-22	x	x
CCCCC1CC(CSC(=N)N)OC1=O (configuration not stated)	9	-2	0	-4	-12	x	x
c1ccc(CNCCC(Cc2ccccc2)c2ccco2)cc1 (configuration not stated)	13	23*	23	-47	-38	28*	35*
O=C(COC(=O)c1ccc(-c2ccccc2)cc1)Nc1ccccc1-c1ccccc1	8	-12	4	1	-10	x	x
Cc1cc(C)nc(/N=C(\N)Nc2ccc(S(=O)(=O)O)cc2)n1	x	2	-1	x	x	x	x
O=S(=O)(c1cnc(Cl)c(Cl)c1)N1CCCc2ccccc21	18	30*	0	-9	-23	61*	52*
COc1cc(CN(CCN(C)C)Cc2ccccc2)ccc1OCc1ccccc1	-6	44*	-2	-16	-20	57*	34*
CN(C)CCCNC(=O)/C(=C\c1ccc(-c2ccc(Br)cc2)o1)NC(=O)c1ccccc1	19	12	-3	-17	-23	x	x
O=C(C(=O)N1CCN(c2ccccc2F)CC1)c1ccccc1	x	x	3	x	x	x	x
O=C(NCc1ccc2c(c1)OCO2)C(=O)NCC1OCCN1S(=O)(=O)c1ccc(Br)cc1 (configuration not stated)	7	29*	1	-10	-3	22	40*
COc1ccc(CN(C)CC(O)COC(c2ccc(OC)cc2)c2ccc(OC)cc2)cc1 (configuration not stated)	4	28*	1	8	12	42*	31*
COc1ccc(F)cc1C(=O)C1CCCN(Cc2cn(C)c3ccccc23)C1 (configuration not stated)	29	24*	8	-11	-13	33*	30*
CC(C)(C)c1cc(Cl)ccc1OCCOCCN1CCCC1	-2	24*	3	-6	-1	35*	41*
COC(=O)CSc1nc(-c2ccc(F)cc2)cc(C(F)(F)F)n1	11	-16	4	-21	-28	x	x
COc1ccc(-n2nc([N+](=O)[O-])c(=NCc3ccco3)n2O)cc1	43	2	3	7	1	x	x
O=C(c1ccco1)N1CCN(S(=O)(=O)c2ccc(Br)s2)CC1	12	47*	-1	-15	-22	9	-1
SMILES	OX1R antag-1	GPR7 antagonist	MPTP inh	CHO parental Ca	OX1R antag-2	GPR7 antag conf	MCHR1 antagonist
Cc1ccc(C(=O)N2CC(=O)Nc3ccc(F)cc3C2c2ccc(F)cc2)cc1[N+](=O)[O-] (configuration not stated)	4	-8	-1	-15	-18	x	x
COC(=O)c1cc(S(=O)(=O)N2CCN(c3ccc(C(C)=O)cc3)CC2)cn1C	18	25*	-3	8	-16	-8	41*
Cc1ccc2nc(C)c3c(c2c1)SCC3	19	-4	3	1	-8	x	x
COc1ccc([N+](=O)[O-])cc1N(CC(O)CN(CC(C)C)CC(C)C)S(=O)(=O)c1ccccc1 (configuration not stated)	5	34*	2	-39	-26	45*	54*
CN(CC(=O)Nc1ccc(S(=O)(=O)N2CCCC2)cc1)Cc1ccc(Cl)cc1Cl	1	-6	6	7	-18	x	x
Cc1cc(=O)n(C)c(=O)n1CCCCCCOc1ccc([N+](=O)[O-])cc1	6	-1	x	-4	-12	x	x
Cc1ccc(-n2c(SCC(N)=O)nnc2-c2ccc(S(=O)(=O)N3CCCCC3)cc2)c(C)c1	10	35*	-1	-2	-15	45*	18
OC(CNC1Cc2ccccc2C1)COc1ccc(F)cc1 (configuration not stated)	1	22*	0	-16	-20	5	-4
Cc1cccc(C)c1NC(=O)CN(C)CC(=O)Nc1ccccc1Oc1ccccc1	21	32*	1	-20	-10	26*	26*
CCN1C(=O)C(=O)c2cc(C)ccc21	25	x	0	-6	-8	x	x
COC(=O)c1ccsc1NS(=O)(=O)c1ccccc1	9	-19	0	-13	9	x	x
COc1ccccc1C1(O)CCN(CC(=O)Nc2c(C)nn(C)c2C)CC1	6	27*	1	-11	-14	0	8
CN(C)S(=O)(=O)c1ccc(Cl)c(NC(=O)COC(=O)c2cc(-c3ccccc3)nc3ccccc23)c1	11	-7	2	-5	-3	x	x
O=[N+]([O-])c1ccc(CSc2ccccn2)cc1	2	2	-1	-6	-5	x	x
c1ccc2c(-c3ccncc3)c[nH]c2c1	21	23*	0	-3	12	-18	12
Nc1ccccc1-c1nc2ccccc2c(=O)o1	15	49*	1	-4	-2	8	18
CC(C)Cn1cnc2c1c(=O)[nH]c(=O)n2Cc1ccccc1	-9	-14	0	-5	-14	x	x
CC(=O)Nc1ccc(Sc2ncccc2C(=O)Nc2ccc(F)cc2)cn1	-1	62*	0	72*	101*	98*	98*
CC1CN(CCOCCOc2ccccc2-c2ccccc2)CC(C)O1 (configuration not stated)	-5	-12	0	-25	-39	x	x
